Experimental data published in ChEMBL document CHEMBL3352788, “Characterization of selective exosite-binding inhibitors of matrix metalloproteinase 13 that prevent articular cartilage degradation in vitro” (J Med Chem, 2014).

Assays:
[1] = biological target: T1, Collagenase 3 (Homo sapiens, UniProt P45452); assay: Non-competitive inhibition of full-length recombinant human MMP-13 assessed as fTHP-15 substrate hydrolysis
[2] = biological target: Urokinase-type plasminogen activator (Homo sapiens) (UniProt P00749); assay: Inhibition of recombinant human uPA using GRTSSVEP substrate at up to 20 uM after 3 hrs
How it was run: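 Each protease was preincubated 30 min at 25 °C with compound in its assay buffer. Peptide substrate was then added and the reaction ran 3 h at 25 °C before quenching with SDS/EDTA/iodoacetate. Substrate-to-product conversion (%) was read by microfluidic electrophoresis. Compounds were tested in singlicate as 12-point 3-fold dilutions from 20 μM to 0.1 nM. IC50 was taken as the concentration giving 50% of no-compound control activity.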

[3] = test system: Liver; assay: Half life in mouse liver microsomes by LC-MS/MS analysis; format: ADME
How it was run: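 Compound at 1 μM with 1 mg/mL liver microsomes in 100 mM potassium phosphate pH 7.4 at 37 °C with shaking. Reaction started with 1 mM NADPH (final). Aliquots were taken at 0, 5, 10, 20, 40 and 60 min and quenched in acetonitrile. Parallel incubations without NADPH were run.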

[4] = biological target: T2, Cytochrome P450 1A2 (Homo sapiens, UniProt P05177); assay: Inhibition of CYP1A2 (unknown origin) using tacrin substrate; format: ADME
T2 sequence (P05177 whole entry): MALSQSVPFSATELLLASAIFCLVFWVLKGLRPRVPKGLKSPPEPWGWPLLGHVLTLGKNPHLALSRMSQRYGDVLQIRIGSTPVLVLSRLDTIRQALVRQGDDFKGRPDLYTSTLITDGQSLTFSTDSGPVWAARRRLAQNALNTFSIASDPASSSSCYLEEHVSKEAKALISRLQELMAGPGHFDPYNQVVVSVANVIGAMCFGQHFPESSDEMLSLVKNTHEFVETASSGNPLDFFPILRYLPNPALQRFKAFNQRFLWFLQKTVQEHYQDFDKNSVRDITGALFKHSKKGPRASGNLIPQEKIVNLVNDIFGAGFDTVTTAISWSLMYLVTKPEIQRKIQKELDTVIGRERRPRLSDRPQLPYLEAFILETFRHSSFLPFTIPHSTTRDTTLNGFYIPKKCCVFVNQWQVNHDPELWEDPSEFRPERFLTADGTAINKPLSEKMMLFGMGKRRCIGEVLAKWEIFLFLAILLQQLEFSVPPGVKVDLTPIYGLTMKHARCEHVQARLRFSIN
How it was run: (§1)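 Human liver microsomes with probe substrate and an NADPH-regenerating system in 0.1 M potassium phosphate pH 7.4 at 37 °C, run in duplicate. Inhibitor at 0–20 μM (0–2.5 μM for one compound), eight concentrations. Reactions were stopped with acetonitrile/formic acid containing isotope-labelled internal standard, and metabolite area ratios were compared with and without inhibitor. IC50 was taken by linear interpolation between bracketing concentrations.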

[5] = biological target: T3, Cytochrome P450 2B6 (Homo sapiens, UniProt P20813); assay: Inhibition of CYP2B6 (unknown origin) using bupropion substrate; format: ADME; how it was run: as §1
T3 sequence (P20813 whole entry): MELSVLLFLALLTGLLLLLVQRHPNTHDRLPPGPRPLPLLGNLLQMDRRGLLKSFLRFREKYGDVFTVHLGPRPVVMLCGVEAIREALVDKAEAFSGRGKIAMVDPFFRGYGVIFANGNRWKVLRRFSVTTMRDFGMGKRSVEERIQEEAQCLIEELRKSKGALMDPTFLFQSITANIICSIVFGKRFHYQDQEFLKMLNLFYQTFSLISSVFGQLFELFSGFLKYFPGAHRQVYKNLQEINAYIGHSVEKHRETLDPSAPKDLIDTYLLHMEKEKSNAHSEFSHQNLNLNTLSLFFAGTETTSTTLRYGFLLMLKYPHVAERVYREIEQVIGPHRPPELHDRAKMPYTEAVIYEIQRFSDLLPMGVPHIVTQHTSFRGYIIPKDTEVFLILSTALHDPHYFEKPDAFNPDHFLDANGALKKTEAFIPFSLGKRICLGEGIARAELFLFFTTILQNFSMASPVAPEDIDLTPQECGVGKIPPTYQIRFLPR

[6] = biological target: T1, Collagenase 3; assay: Inhibition of full-length recombinant human MMP-13 assessed as bovine type-2 collagen hydrolysis after 22 hrs by fluorescence assay
[7] = biological target: T4, Caspase-1 (Homo sapiens) (UniProt P29466); assay: Inhibition of recombinant human caspase 1 using WEHDGPKR substrate at up to 5 uM after 3 hrs
T4 sequence (whole entry): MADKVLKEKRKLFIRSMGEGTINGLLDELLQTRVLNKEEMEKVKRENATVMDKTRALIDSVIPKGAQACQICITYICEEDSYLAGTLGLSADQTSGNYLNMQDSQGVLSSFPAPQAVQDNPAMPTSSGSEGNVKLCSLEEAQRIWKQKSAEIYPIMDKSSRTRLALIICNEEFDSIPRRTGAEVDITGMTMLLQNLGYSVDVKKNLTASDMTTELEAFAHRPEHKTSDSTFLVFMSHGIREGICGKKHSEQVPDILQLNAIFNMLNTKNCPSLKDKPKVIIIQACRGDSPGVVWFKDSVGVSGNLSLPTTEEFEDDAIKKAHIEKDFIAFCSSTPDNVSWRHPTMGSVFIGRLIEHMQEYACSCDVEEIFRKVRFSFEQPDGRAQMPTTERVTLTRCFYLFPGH
How it was run: (§2)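 Outsourced microfluidic protease panel. Compound was preincubated with each protease for 30 min at 25 °C, then peptide substrate was added for 3 h at 25 °C and quenched with SDS/EDTA/iodoacetate. Substrate-to-product conversion was measured on LabChip. Compounds were tested singly in a 12-point 3-fold dilution series, top 20 μM (5 μM for two reference compounds).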

[8] = biological target: T5, Cathepsin K (Homo sapiens) (UniProt P43235); assay: Inhibition of recombinant human cathepsin K using HHQKLVFFAE substrate at up to 5 uM after 3 hrs; how it was run: as §2
T5 sequence (whole entry): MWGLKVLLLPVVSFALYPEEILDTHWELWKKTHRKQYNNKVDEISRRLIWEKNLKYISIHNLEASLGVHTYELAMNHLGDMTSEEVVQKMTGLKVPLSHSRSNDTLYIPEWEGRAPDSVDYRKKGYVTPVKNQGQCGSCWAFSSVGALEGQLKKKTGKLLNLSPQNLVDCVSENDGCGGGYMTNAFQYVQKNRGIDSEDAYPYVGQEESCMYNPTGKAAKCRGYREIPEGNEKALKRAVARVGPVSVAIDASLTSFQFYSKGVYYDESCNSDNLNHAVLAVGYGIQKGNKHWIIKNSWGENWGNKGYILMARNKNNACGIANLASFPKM

[9] = biological target: Prothrombin (Homo sapiens) (UniProt P00734); assay: Inhibition of recombinant human thrombin using PRTLT substrate at up to 5 uM after 3 hrs
How it was run: (§3)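 In this microfluidic protease panel, enzyme and compound were preincubated 30 min at 25 °C. The peptide substrate was added and the reaction was incubated 3 h at 25 °C, then quenched (SDS, EDTA, iodoacetate). Activity was read as % substrate converted to product. Dose–response was singlicate, 12-point 3-fold dilutions spanning 5 μM to 0.028 nM. IC50 was the concentration leaving 50% activity relative to no-compound control.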

[10] = biological target: Urokinase-type plasminogen activator (Homo sapiens) (UniProt P00749); assay: Inhibition of recombinant human uPA using GRTSSVEP substrate at up to 5 uM after 3 hrs; how it was run: as §3

With `Oc1nc(SCc2ccc(Cl)cc2)nc2c1CCC2` as the compound, how does the IC50 [1] read?
Its IC50 is 3.4 µM.

What about the inhibition [2] of the same compound?
Its inhibition is under 10%.

And the t1/2 [3]?
The t1/2 was 1.3 min.

What about the IC50 [4] of the same compound?
Its IC50 is 8.6 µM.

What about the IC50 [5] of the same compound?
The IC50 was over 20 µM.

And the IC50 [6]?
Its IC50 is 0.7 µM.

What about the inhibition [6] of the same compound?
Its inhibition is “Dose-dependent effect”.

How did the inhibition [7] turn out when `Cc1cc(CNC(=O)c2cc(C(=O)NCc3ccc(F)c(C)c3)ncn2)ccc1F` was run?
The inhibition was under 10%.

What about the inhibition [8] of the same compound?
The inhibition was under 10%.

And the inhibition [9]?
The inhibition was under 10%.

What about the inhibition [10] of the same compound?
Its inhibition is under 10%.

What about the IC50 [4] of the same compound?
Its IC50 is over 20 µM.

And the IC50 [5]?
The IC50 was over 20 µM.

`Cn1c(=O)n(Cc2ccc(C(=O)O)cc2)c(=O)c2cc(C#CCc3ccccc3)ccc21` was tested. Which inhibition [7] did it give?
The inhibition was under 10%.

And the inhibition [8]?
The inhibition was over 10%.

What about the inhibition [9] of the same compound?
Its inhibition is under 10%.

What about the inhibition [10] of the same compound?
Its inhibition is under 10%.

What about the IC50 [4] of the same compound?
The IC50 was over 2.5 µM.

What about the IC50 [5] of the same compound?
Its IC50 is over 2.5 µM.

With `Cc1ccc(CSc2nc(O)c3c(n2)CCC3)cc1` as the compound, how does the inhibition [2] read?
The inhibition was under 10%.

What about the inhibition [6] of the same compound?
Its inhibition is “Dose-dependent effect”.

Which results are given for `COC(=O)c1ccc(CSc2nc3c(c(=O)[nH]2)CCC3)cc1`?
IC50 [1]: 2.8 µM; inhibition [2]: < 10%; t1/2 [3]: 2 min; IC50 [4]: > 20 µM; IC50 [5]: > 20 µM; IC50 [6]: 2.3 µM
